# Compounds with a hit are over-represented: about 5.3% of the library has one in this group of screens.
# NALP3 yeast inh: inhibitors of NALP3 inflammasome in yeast; Yeast reconstituted NLRP3/ASC/caspase-1, beta-gal luminescence, 24 h; inhibition, % at 10 µM; hit rate 0.39% among 330,000; AID 2825;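 active = inhibition of 50% or more; inactive = inhibition below 50%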
# Mdm2-MdmX inh: inhibitors of human Mdm2/MdmX interaction; inhibition, % at 8 µM; hit rate 3% among 330,000; O15151+Q00987; SaOS-2 split-luciferase Mdm2/MdmX complementation, luminescence; AID 485346;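 active = inhibition of at least 50% at 8 µM in the primary screen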
# Target sequence (O15151 whole entry, looked up): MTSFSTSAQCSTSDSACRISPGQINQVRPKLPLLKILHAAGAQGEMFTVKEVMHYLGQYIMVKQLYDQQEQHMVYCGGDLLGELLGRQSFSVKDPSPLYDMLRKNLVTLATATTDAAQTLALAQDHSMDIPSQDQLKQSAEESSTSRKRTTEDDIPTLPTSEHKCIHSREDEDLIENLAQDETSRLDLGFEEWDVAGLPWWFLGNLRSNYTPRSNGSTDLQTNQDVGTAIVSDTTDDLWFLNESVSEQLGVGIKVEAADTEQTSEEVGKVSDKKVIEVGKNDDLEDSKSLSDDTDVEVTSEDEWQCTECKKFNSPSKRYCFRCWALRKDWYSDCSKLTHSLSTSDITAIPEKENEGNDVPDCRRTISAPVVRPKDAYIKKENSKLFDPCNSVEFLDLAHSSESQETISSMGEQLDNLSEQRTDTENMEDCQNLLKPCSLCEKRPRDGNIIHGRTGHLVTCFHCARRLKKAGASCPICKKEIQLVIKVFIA
# Target sequence (Q00987 whole entry, looked up): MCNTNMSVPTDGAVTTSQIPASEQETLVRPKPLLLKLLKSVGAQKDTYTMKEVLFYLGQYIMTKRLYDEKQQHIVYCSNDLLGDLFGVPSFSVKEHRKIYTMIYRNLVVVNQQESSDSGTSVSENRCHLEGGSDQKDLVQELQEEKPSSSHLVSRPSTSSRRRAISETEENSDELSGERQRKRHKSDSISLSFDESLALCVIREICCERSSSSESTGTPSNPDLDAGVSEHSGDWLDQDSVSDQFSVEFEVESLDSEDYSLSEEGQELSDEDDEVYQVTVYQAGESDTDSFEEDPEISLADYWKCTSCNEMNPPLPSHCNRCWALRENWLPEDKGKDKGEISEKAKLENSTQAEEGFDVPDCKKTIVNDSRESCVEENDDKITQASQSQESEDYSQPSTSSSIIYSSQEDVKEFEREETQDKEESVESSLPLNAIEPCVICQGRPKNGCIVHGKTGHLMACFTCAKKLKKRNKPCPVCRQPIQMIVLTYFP
# Calb FLC: affects C. albicans growth with fluconazole; growth inhibition, % (test concentration not listed); hit rate 0.57% among 300,000; C. albicans CaCi-2 + fluconazole, Alamar Blue growth, 48 h;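 active = growth inhibition above about 58% in most replicates, limit read from the data, passing the limit was not always enough; inconclusive = exactly half the replicates above a set limit; inactive = most replicates below a set limit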;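 note: all wells also contain fluconazole at 8 µg/ml as a sub-toxic cotreatment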
# Beta cell apopt: blocks beta cell apoptosis; INS-1E cytokine-induced death, ATP luminescence, 48 h; percent of positive-control rescue, neutral wells zero; protection from apoptosis, % (test concentration not listed); hit rate 0.8% among 300,000; AID 435005;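 active = Every replicate reaches about 75%, or at least half do and their mean reaches it too, limit read from the data; inconclusive = At least half of replicates reach the limit but their mean does not; inactive = Under half of replicates reach the limit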;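 note: higher means more ATP so stronger rescue from cytokine killing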
# T cruzi repl: blocks replication of Trypanosoma cruzi. T. cruzi beta-gal in NIH3T3, luminescence, 90 h. inhibition, % (concentration not given with the values). hit rate 1.4% among 300,000. AID 1885;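 active = mean inhibition across valid replicates above about 55%, limit read from the data; inconclusive = mean below that limit but half or more replicates reach it; inactive = mean below it, under half of replicates reach it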;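 note: signal also drops with host cell toxicity which is not excluded here; higher percent means less beta-gal luminescence so fewer parasites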
#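 System: mouse NIH/3T3 fibroblasts infected with β-gal-expressing T. cruzi Tulahuen C4 / Input: NIH/3T3 cells, 5,000 per well / Buffer or medium: Low-serum DMEM with 2% FBS / Probe or stimulus: 5000 reporter trypomastigotes per well / Schedule: ≥90 h infection period, 3 h prior cell attachment / Measured by: GalScreen luminescence, 60 min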
# CSC inhib: blocks cancer stem cells; inhibition, % at 7.5 µM; hit rate 1.1% among 300,000; cancer stem cell-like cells viability, luminescence; in the data active = inhibition above about 75%; inconclusive = no clear call, values can overlap the other calls; tested in HMLE shEcad cells
# Numbers stand for hits; - = inactive; ? = inconclusive; . = no result given.
SMILES,NALP3 yeast inh,Mdm2-MdmX inh,Calb FLC,Beta cell apopt,T cruzi repl,CSC inhib
N/C(=N\OC(=O)c1cccc(F)c1)c1ccccn1,-,-,-,-,-,-
CC(=O)c1ccc(OCc2cc(C(=O)N(C)C(C)c3nccs3)no2)cc1 (stereo not given),-,-,-,.,-,.
Cc1cccc(Nc2nc(-c3ccccn3)cs2)n1,-,-,-,-,59,-
CCn1c2ccccc2c2cc(NC(=O)Cc3ccc(S(=O)(=O)N4CCOCC4)s3)ccc21,-,-,-,-,69,-
COc1cccc(CC2(CO)CCCN(Cc3cn(C)c4ccccc34)C2)c1 (stereo not given),-,-,-,-,65,-
O=C(NCc1cccnc1)c1ccc(COc2ccccc2Cl)cc1,-,-,-,102.9,-,-
O=C(CN1C(=O)COc2ccccc21)N(Cc1cccnc1)Cc1cccc(F)c1,-,-,-,-,71.0,-
Cc1[nH]n(-c2ccc([N+](=O)[O-])cc2)c(=O)c1C=NCCN1CCN(C(=O)c2ccc(Br)cc2)CC1,-,-,-,-,66.1,-
Cn1ncc(N=Cc2c(O)ccc3ccccc23)c1C(=O)N1CCOCC1,-,-,-,-,-,-
C=CCC(c1ccccc1)N(C(C)=O)c1ccco1 (stereo not given),-,-,-,-,-,-
Cc1ccc(C23CC4CC(CC(NC(=O)NCCN(C)C)(C4)C2)C3)cc1,-,-,-,-,59.1,-
Cc1ccc(/C(=N\S(=O)(=O)c2ccc(Br)cc2)Nc2ccccc2C)cc1,-,-,-,.,-,-
CC(=O)c1ccc(N2CCN(c3ccc(S(=O)(=O)NCCCN(C)C)cc3[N+](=O)[O-])CC2)cc1,-,-,-,-,-,82
CC(=O)N(CCCN(C)C)CCC(C)CCC=C(C)C (stereo not given),-,-,-,-,65,-
CCNC(=S)N1CCN(c2nc(CC)nc3sc4c(c23)CCCC4)CC1,-,-,-,-,-,-
COC(=O)c1sc(N/N=C/c2ccc(C(C)C)cc2)nc1C,-,-,-,-,64.2,-
O=C(Nc1nc(-c2ccc(Cl)s2)cs1)c1cccs1,-,-,-,-,76,-
CC(=O)n1nc(-c2cccnc2)nc1N,-,-,-,-,-,-
C=C(CCC(=O)c1ccccc1)C(=O)c1ccccc1,.,.,-,-,-,-
Cc1cc2oc3ccc(NCCCn4ccnc4)cc3c(=O)c2cc1C,-,-,86,.,-,-
COc1cc(NC(=O)c2cccs2)c(OC)cc1NC(=O)Nc1ccc(F)cc1,-,-,-,-,-,-
CN(C)c1ccc(NC(=S)NC23CC4CC(CC(C4)C2)C3)cc1,-,-,-,111,-,.
CSc1ccccc1NC(=S)N/N=C/c1cccn1Cc1cccc(C)c1,-,-,-,-,65.4,-
O=C(Nc1nccs1)c1ccc(COc2ccccc2Br)o1,-,-,-,-,-,195.6
Cc1[nH]c2ccccc2c1C(=O)CSc1nc2cc(S(=O)(=O)N3CCCCC3)ccc2o1,-,-,-,-,57,-
SMILES,NALP3 yeast inh,Mdm2-MdmX inh,Calb FLC,Beta cell apopt,T cruzi repl,CSC inhib
COc1ccc(S(=O)(=O)Cc2ccc(C(=O)N3CCN(c4ccccc4)CC3)o2)cc1,-,-,-,.,-,-
O=C(Nc1cccnc1)c1ccc(COc2ccccc2Br)cc1,-,-,-,-,-,90.0
S=c1[nH]nc(C2CCCCC2)n1/N=C/C(Cl)=C\c1ccccc1,-,-,-,-,-,109.3
O=C(Nc1cccnc1Cl)c1cc([N+](=O)[O-])ccc1Cl,-,-,-,-,66,-
COc1ccc(-n2c(SCC(=O)C(C)(C)C)nc3c(sc(=S)n3-c3ccccc3)c2=O)c(OC)c1,-,-,-,-,59.7,-
O=C1NN(c2ccccc2)C(=O)/C1=C/c1ccc(Sc2cccc3ccccc23)o1,-,-,-,-,-,79
CN(C)CCCN(C(=O)c1ccc(S(=O)(=O)N2CCCC2)cc1)c1nc2c(F)cc(F)cc2s1,-,-,-,.,-,-
COc1ccccc1NC(=O)Cn1cc(C(=O)c2ccco2)c2ccccc21,-,-,-,87,-,-
CCOc1ccc(NC(=O)CSc2nnc(CNC(=O)c3cccs3)o2)cc1,-,-,-,-,-,-
c1ccc(Cc2noc(CN3CCN(CCOc4ccccc4)CC3)n2)cc1,-,-,-,-,57,-

# From PubChem
